Measured values published in ChEMBL document CHEMBL1140735, “Structure-activity relationships of C6-uridine derivatives targeting plasmodia orotidine monophosphate decarboxylase” (J Med Chem, 2008).

Tests used:
CHO = assay: Cytotoxicity against CHO cells; format: cell-based; conditions: Cricetulus griseus
Procedure, shortened: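 CHO cells in RPMI 1640 with 10% fetal calf serum, 25 mM HEPES and gentamicin were grown to 50% confluency. Compounds from 10 mg/mL DMSO stocks were added as a serial dilution series, with DMSO-only controls. After 48 h, MTT was added for 1 h and formazan dissolved in DMSO. Absorbance at 650 nm; IC50 by nonlinear regression of dose–response.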

Plasmodium falciparum [1] = assay: Antimalarial activity against Plasmodium falciparum 3D7; format: functional, organism-based
Procedure, shortened: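 Parasites grown in human O+ erythrocytes in RPMI 1640 with 10% human serum and 50 µM hypoxanthine. Compounds from 10 mg/mL DMSO stocks were serially 2-fold diluted and added to culture at 2% hematocrit and 2% parasitemia. Incubation was 48 h at 37 °C under 95% N2/3% CO2/2% O2.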

[2] = Inhibition of Plasmodium falciparum ODCase
[3] = Inhibition of Plasmodium vivax ODCase
Procedure, shortened: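 Calorimetric assay of P. vivax ODCase: enzyme (50 or 70 nM) was mixed with inhibitor (40–250 µM) in 50 mM Tris with 1 mM DTT, and activity was started by a single OMP injection to a final 12 µM. Competitive Ki was determined. For time-dependent inactivation, 50 µM enzyme was incubated at 25 °C in Tris pH 8.0 with 37.5–75 mM inhibitor for 1–48 h, then diluted 1000-fold and assayed.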

[4] = Stability assessed as half life of hydrolysis; format: physicochemical
[5] = Inhibition of Methanobacterium thermoautotrophicum ODCase; design: species or system Methanothermobacter thermautotrophicus
[6] = system: Methanothermobacter thermautotrophicus
Plasmodium falciparum [7] = system: Plasmodium falciparum

Question: Which results are given for `Cc1cc(=O)[nH]c(=O)n1[C@@H]1O[C@H](CO)[C@@H](O)[C@H]1O`?
Answer: IC50 (CHO): > 1160 µM; IC50 (Plasmodium falciparum [1]): 530 µM

Question: With `[N-]=[N+]=Nc1cc(=O)[nH]c(=O)n1[C@@H]1O[C@H](CO)[C@@H](O)[C@H]1O` as the compound, how does the IC50 (CHO) read?
Answer: The IC50 was greater than 1500 µM.

Question: And the IC50 (Plasmodium falciparum [1])?
Answer: Its IC50 is 1230 µM.

Question: Which IC50 (CHO) does the source give for `CNc1cc(=O)[nH]c(=O)n1[C@@H]1O[C@H](CO)[C@@H](O)[C@H]1O` here?
Answer: The IC50 was 71.9 µM.

Question: And the IC50 (Plasmodium falciparum [1])?
Answer: Its IC50 is 28.5 µM.

Question: Which results are given for `Cc1cc(=O)[nH]c(=O)n1[C@@H]1O[C@H](COP(=O)(O)O)[C@@H](O)[C@H]1O`?
Answer: Ki [2]: 34.1 µM; Ki [3]: 22.4 µM

Question: Which results are given for `Nc1cc(=O)[nH]c(=O)n1[C@@H]1O[C@H](CO)[C@@H](O)[C@H]1O`?
Answer: IC50 (CHO): > 1500 µM; IC50 (Plasmodium falciparum [1]): > 1500 µM

Question: Which half-life [4] does the source give for `N#Cc1cc(=O)[nH]c(=O)n1[C@@H]1O[C@H](COP(=O)(O)O)[C@@H](O)[C@H]1O` here?
Answer: The half-life was 5 h.

Question: And the Ki [3]?
Answer: The Ki was 62 µM.

Question: With `[N-]=[N+]=Nc1cc(=O)[nH]c(=O)n1[C@@H]1O[C@H](COP(=O)(O)O)[C@@H](O)[C@H]1O` as the compound, how does the Ki [5] read?
Answer: The Ki was 0.19 µM.

Question: And the Ki [2]?
Answer: Its Ki is 2 µM.

Question: And the KI [6]?
Answer: Its KI is 0.63 µM.

Question: What about the Kinact [6] of the same compound?
Answer: The Kinact was 61.2 h⁻¹.

Question: And the KI (Plasmodium falciparum [7])?
Answer: The KI was 7.3 µM.

Question: And the Kinact (Plasmodium falciparum [7])?
Answer: Its Kinact is 0.35 h⁻¹.

Question: Which results are given for `CN(C)c1cc(=O)[nH]c(=O)n1[C@@H]1O[C@H](CO)[C@@H](O)[C@H]1O`?
Answer: IC50 (CHO): 68.3 µM; IC50 (Plasmodium falciparum [1]): 31.7 µM

Question: What does the source list for `O=c1cc(I)n([C@@H]2O[C@H](CO)[C@@H](O)[C@H]2O)c(=O)[nH]1`?
Answer: IC50 (CHO): 366 µM; IC50 (Plasmodium falciparum [1]): 6.2 µM

Question: With `N#Cc1cc(=O)[nH]c(=O)n1[C@@H]1O[C@H](CO)[C@@H](O)[C@H]1O` as the compound, how does the IC50 (CHO) read?
Answer: The IC50 was greater than 1500 µM.

Question: And the IC50 (Plasmodium falciparum [1])?
Answer: Its IC50 is 446 µM.
